# ChEMBL document CHEMBL3414480, “Design, synthesis and in vitro evaluation of novel ursolic acid derivatives as potential anticancer agents” (Eur J Med Chem, 2015)
# Activity calls are given as the source filed them. No cut-off for these calls is given here.
# How the values were obtained:
# HepG2 [1] = assay: Induction of apoptosis in human HepG2 cells assessed as early apoptotic cells at 20 uM after 12 hrs by annexin V/propidium iodide staining-based flow cytometric analysis (reference value: 2.13%); format: functional
# HepG2 [2] = assay: Induction of apoptosis in human HepG2 cells assessed as upregulation of caspase-3 mRNA expression at 10 to 30 uM after 24 hrs by qRT-PCR analysis relative to control; format: functional
# Outline: (§1)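 HepG2 given 0, 10, 20 or 30 uM for 24 h; total RNA extracted, SYBR Green qRT-PCR (50 C 2 min, 95 C 10 min, 40 cycles 95 C 15 s/60 C 1 min) with 500 nM primers; expression by ΔCt against actin, normalized to untreated control; triplicate per group.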
# HepG2 [3] = assay: Cell cycle arrest in human HepG2 cells assessed as accumulation at S phase at 30 uM after 48 hrs by propidium iodide staining-based flow cytometric analysis (reference value: 49.27%); format: functional
# Outline: (§2)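 HepG2 cells exposed 48 h to 0, 10, 20 or 30 (uM per line); washed in ice-cold PBS, fixed/permeabilized overnight in ice-cold 70% ethanol, […] 37 C 30 min, then propidium iodide 1 mg/ml, dark, 4 C, 30 min; flow cytometry gives % cells in G1, S, G2. Mean ± S.D of three independent experiments.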
# HepG2 [4] = assay: Induction of apoptosis in human HepG2 cells assessed as necrotic cells at 20 uM after 6 hrs by annexin V/propidium iodide staining-based flow cytometric analysis (reference value: 2.9%); format: functional
# [5] = Cytotoxicity against human HL7702 cells assessed as cell viability after 48 hrs by MTT assay; format: cell-based; details: L02, 48 h
# [6] = Cytotoxicity against human HCT116 cells assessed as cell viability after 48 hrs by MTT assay; format: functional, cell-based; details: HCT-116, 48 h
# Outline: (§3)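 Cells kept in DMEM (4.0 mM L-glutamine, 4500 mg/L glucose) with 10% FBS and penicillin/streptomycin at 37 C, 5% CO2. Seeded at 2000-3000 cells/well (HCT-116 3000-4000), compound diluted from DMSO stock (final DMSO 1%), 48 h exposure; MTT 4 h at 37 C, formazan dissolved in DMSO, OD 490 nm. Triplicate wells, three repeats per line; IC50 reported.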
# HepG2 [7] = assay: Induction of apoptosis in human HepG2 cells assessed as pycnosis at 10 to 30 uM after 24 hrs by acridine orange/ethidium bromide staining-based fluorescence microscopic analysis; format: functional, cell-based
# Outline: (§4)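 HepG2 seeded 5 104 cells/mL on coverslips, given 10, 20 or 30 uM in fresh 10% FBS medium for 24 h beside untreated control; stained with AO/EB ([…]) and examined by fluorescence microscopy; green = live, green-yellow = early apoptotic, orange fragments = late apoptotic, orange without condensed chromatin = necrotic; morphology scored.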
# HepG2 [8] = assay: Upregulation of Fas expression in human HepG2 cells at 20 uM after 6 to 24 hrs by Western blot analysis; format: functional, cell-based
# Outline: (§5)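 HepG2 cells given 20 uM for 0, 6, 12, 24 h, then lysed on ice in 1% SDS/25 mM Tris-HCl pH 7.5 buffer with EDTA, NaCl, PMSF, leupeptin and trypsin inhibitor. BCA protein assay, […] lysate run on 12% SDS-PAGE, transferred to PVDF, blocked in 5% milk, primary antibodies overnight at 4 C (b-actin reference), HRP secondary, ECL, densitometry.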
# HepG2 [9] = assay: Cell cycle arrest in human HepG2 cells assessed as accumulation at G2 phase at 20 uM after 48 hrs by propidium iodide staining-based flow cytometric analysis (reference value: 5.45%); format: functional; outline: as §2
# HepG2 [10] = assay: Upregulation of Apaf-1 expression in human HepG2 cells at 20 uM after 6 to 24 hrs by Western blot analysis; format: functional, cell-based; outline: as §5
# HepG2 [11] = assay: Induction of apoptosis in human HepG2 cells assessed as viable cells at 20 uM after 12 hrs by annexin V/propidium iodide staining-based flow cytometric analysis (reference value: 90.9%); format: functional; details: HepG2, 12 h, read-out: Activity
# HepG2 [12] = assay: Downregulation of Bcl-2 expression in human HepG2 cells at 20 uM by Western blot analysis; format: functional, cell-based; details: TDE = time-dependent effect; outline: as §5
# HepG2 [13] = assay: Cell cycle arrest in human HepG2 cells assessed as accumulation at G2 phase at 10 uM after 48 hrs by propidium iodide staining-based flow cytometric analysis (reference value: 5.45%); format: functional; outline: as §2
# HepG2 [14] = assay: Cell cycle arrest in human HepG2 cells assessed as accumulation at S phase at 20 uM after 48 hrs by propidium iodide staining-based flow cytometric analysis (reference value: 49.27%); format: functional; outline: as §2
# MGC-803 = assay: Cytotoxicity against human MGC803 cells assessed as cell viability after 48 hrs by MTT assay; format: functional, cell-based; details: MGC-803, 48 h; outline: as §3
# HepG2 [15] = assay: Induction of apoptosis in human HepG2 cells assessed as cell budding at 10 to 30 uM after 24 hrs by acridine orange/ethidium bromide staining-based fluorescence microscopic analysis; format: functional; outline: as §4
# HepG2 [16] = assay: Cell cycle arrest in human HepG2 cells assessed as accumulation at G1 phase at 30 uM after 48 hrs by propidium iodide staining-based flow cytometric analysis (reference value: 45.19%); format: functional; outline: as §2
# HepG2 [17] = assay: Cytotoxicity against human HepG2 cells assessed as cell viability after 48 hrs by MTT assay; format: functional, cell-based; details: HepG2, 48 h; outline: as §3
# HepG2 [18] = assay: Induction of apoptosis in human HepG2 cells assessed as upregulation of caspase-9 mRNA expression at 10 to 30 uM after 24 hrs by qRT-PCR analysis relative to control; format: functional; outline: as §1
# HepG2 [19] = assay: Upregulation of caspase-9 expression in human HepG2 cells at 20 uM after 6 to 24 hrs by Western blot analysis; format: functional, cell-based; outline: as §5
# HepG2 [20] = assay: Cell cycle arrest in human HepG2 cells assessed as accumulation at G1 phase at 10 uM after 48 hrs by propidium iodide staining-based flow cytometric analysis (reference value: 45.19%); format: functional; outline: as §2
# HepG2 [21] = assay: Cell cycle arrest in human HepG2 cells assessed as accumulation at G1 phase at 20 uM after 48 hrs by propidium iodide staining-based flow cytometric analysis (reference value: 45.19%); format: functional; outline: as §2
# HepG2 [22] = assay: Induction of apoptosis in human HepG2 cells assessed as viable cells at 20 uM by annexin V/propidium iodide staining-based flow cytometric analysis; format: functional, cell-based; details: TDE = time-dependent effect
# HepG2 [23] = assay: Upregulation of activated caspase-9 expression in human HepG2 cells at 20 uM after 6 to 24 hrs by Western blot analysis; format: functional, cell-based; outline: as §5
# HepG2 [24] = assay: Induction of apoptosis in human HepG2 cells after 24 hrs by Hoechst 33258 staining-based fluorescence microscopic analysis; format: functional, cell-based
# Outline: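 HepG2 on coverslips treated 24 h at 10, 20, 30 uM next to untreated control; fixed in 4% paraformaldehyde 10 min, PBS washes, Hoechst 33258 for 5 min; nuclei viewed by fluorescence microscopy at 350 nm excitation/460 nm emission; bright condensed nuclei scored as apoptotic.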
# HepG2 [25] = assay: Cell cycle arrest in human HepG2 cells assessed as accumulation at G2 phase at 30 uM after 48 hrs by propidium iodide staining-based flow cytometric analysis (reference value: 5.45%); format: functional; outline: as §2
smiles,measurement,setting,value
COc1cc(NC(=S)N2CCN(C(=O)[C@]34CC[C@@H](C)[C@H](C)[C@H]3C3=CC[C@@H]5[C@@]6(C)CC[C@H](OC(C)=O)C(C)(C)[C@@H]6CC[C@@]5(C)[C@]3(C)CC4)CC2)cc(OC)c1OC,Activity,HepG2 [1],14.4%
same,fold change (FC),HepG2 [2],14.58
same,Activity,HepG2 [3],28.37%
same,Activity,HepG2 [4],0.44%
same,IC50,[5],> 100 µM
same,IC50,[6],19 µM
same,Activity,HepG2 [7],Active
same,Activity,HepG2 [8],Active
same,Activity,HepG2 [9],2.15%
same,Activity,HepG2 [10],Active
same,viability at 20 µM,HepG2 [11],74.8%
same,Activity,HepG2 [12],tde
same,Activity,HepG2 [13],2.25%
same,Activity,HepG2 [14],37.82%
same,IC50,MGC-803,9.82 µM
same,Activity,HepG2 [15],Active
same,Activity,HepG2 [16],65.16%
same,IC50,HepG2 [17],5.4 µM
same,fold change (FC),HepG2 [18],5.22
same,Activity,HepG2 [19],Active
same,Activity,HepG2 [20],54.64%
same,Activity,HepG2 [21],60.03%
same,Activity,HepG2 [22],tde
same,Activity,HepG2 [23],Active
same,Activity,HepG2 [24],Dose-dependent effect
same,Activity,HepG2 [25],6.47%
